The values below come from ChEMBL document CHEMBL1158125, “seco-Cycloartane triterpenes from Gardenia aubryi” (J Nat Prod, 2006).

SMILES strings stand for the structures. Where a name gives a salt, the structure may show the parent alone.

Assay type in all cases: functional, cell-based
One assay relates to HeLa. The assay can be described thus: Cytotoxicity against human HeLa cells after 48 hrs by MTT assay. Summed up:
(§1)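 Cells grown in DMEM with penicillin (100 U/mL), streptomycin (100 μg/mL) and 10% FBS at 37 °C, 5% CO2, and seeded at 5000 cells/well. After 24 h, compounds were added diluted in DMSO and left for 48 h. Medium was then replaced with MTT (1 mg/mL final, serum-free phenol-red-free RPMI) for 4 h. Formazan was dissolved in isopropanol and read at 550 nm (reference 690 nm). IC50 reported.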

The next assay deals with MDA-MB-231. The assay can be described thus: Cytotoxicity against human MDA-MB-231 cells after 48 hrs by MTT assay. The conditions noted are these: MDA-MB-231, 48 h. Summed up:
as §1

For another assay, the system named is MCF7. The assay can be described thus: Cytotoxicity against human MCF7 cells after 48 hrs by MTT assay. Conditions: MCF7, 48 h. Summed up:
as §1

The next assay deals with PC-3. The assay can be described thus: Cytotoxicity against human PC-3 cells after 48 hrs by MTT assay. Conditions: PC-3, 48 h. Summed up: as §1

Turning to `COc1cccc2c1C(=O)c1c(O)c3c(c(O)c1C2=O)C[C@@](O)(C(C)=O)C[C@@H]3O[C@H]1C[C@H](N)[C@H](O)[C@H](C)O1` [DAUNORUBICIN HYDROCHLORIDE], the IC50 in the assay on HeLa stood at 0.32 µM; with MDA-MB-231, 0.25 µM; with MCF7, 0.22 µM; in the assay with PC-3, 0.44 µM.
The like results for `C=C(CO)[C@@H]1CC[C@H]2[C@]3(CC[C@]4(C)[C@@H]([C@H](C)CCC=C(C)C)CC[C@@]24C)C[C@]13CCC(=O)O` [SECAUBRYENOL] were, in that order, greater than 100 µM, greater than 100 µM, greater than 100 µM and greater than 100 µM.
Take `C=C1C(=O)O[C@@H]2C[C@@H]3[C@]4(CC[C@]5(C)[C@@H]([C@H](C)CC(=O)C=C(C)C)CC[C@@]35C)C[C@]4(CCC(=O)OC)[C@H]12` [SECAUBRYOLIDE]: the concentration for half-maximal inhibition (IC50) was 40 µM in the assay with HeLa, 21 µM with MDA-MB-231, 52 µM in the assay with MCF7 and 35 µM in the assay on PC-3.
Consider `C=C(CO)[C@@H]1CC[C@H]2[C@]3(CC[C@]4(C)[C@@H]([C@H](C)CC[C@@H](O)C(C)(C)O)CC[C@@]24C)C[C@]13CCC(=O)O` [SECAUBRYTRIOL], for which the IC50 in the assay on HeLa, in the assay with MDA-MB-231, in the assay with MCF7 and with PC-3 was greater than 100 µM each time.
